As a reminder, the IC50 is the midpoint of a concentration-inhibition curve. Read a low IC50 as inhibition by little substance.

This is an account of results in ChEMBL document CHEMBL1122824, “Synthesis and biological properties of (carboxyalkyl)amino-substituted bicyclic lactam inhibitors of angiotensin converting enzyme” (J Med Chem, 1985).

Experiment [1] deals with T1, Angiotensin-converting enzyme (Oryctolagus cuniculus, UniProt P12822).
T1 sequence (P12822 whole entry): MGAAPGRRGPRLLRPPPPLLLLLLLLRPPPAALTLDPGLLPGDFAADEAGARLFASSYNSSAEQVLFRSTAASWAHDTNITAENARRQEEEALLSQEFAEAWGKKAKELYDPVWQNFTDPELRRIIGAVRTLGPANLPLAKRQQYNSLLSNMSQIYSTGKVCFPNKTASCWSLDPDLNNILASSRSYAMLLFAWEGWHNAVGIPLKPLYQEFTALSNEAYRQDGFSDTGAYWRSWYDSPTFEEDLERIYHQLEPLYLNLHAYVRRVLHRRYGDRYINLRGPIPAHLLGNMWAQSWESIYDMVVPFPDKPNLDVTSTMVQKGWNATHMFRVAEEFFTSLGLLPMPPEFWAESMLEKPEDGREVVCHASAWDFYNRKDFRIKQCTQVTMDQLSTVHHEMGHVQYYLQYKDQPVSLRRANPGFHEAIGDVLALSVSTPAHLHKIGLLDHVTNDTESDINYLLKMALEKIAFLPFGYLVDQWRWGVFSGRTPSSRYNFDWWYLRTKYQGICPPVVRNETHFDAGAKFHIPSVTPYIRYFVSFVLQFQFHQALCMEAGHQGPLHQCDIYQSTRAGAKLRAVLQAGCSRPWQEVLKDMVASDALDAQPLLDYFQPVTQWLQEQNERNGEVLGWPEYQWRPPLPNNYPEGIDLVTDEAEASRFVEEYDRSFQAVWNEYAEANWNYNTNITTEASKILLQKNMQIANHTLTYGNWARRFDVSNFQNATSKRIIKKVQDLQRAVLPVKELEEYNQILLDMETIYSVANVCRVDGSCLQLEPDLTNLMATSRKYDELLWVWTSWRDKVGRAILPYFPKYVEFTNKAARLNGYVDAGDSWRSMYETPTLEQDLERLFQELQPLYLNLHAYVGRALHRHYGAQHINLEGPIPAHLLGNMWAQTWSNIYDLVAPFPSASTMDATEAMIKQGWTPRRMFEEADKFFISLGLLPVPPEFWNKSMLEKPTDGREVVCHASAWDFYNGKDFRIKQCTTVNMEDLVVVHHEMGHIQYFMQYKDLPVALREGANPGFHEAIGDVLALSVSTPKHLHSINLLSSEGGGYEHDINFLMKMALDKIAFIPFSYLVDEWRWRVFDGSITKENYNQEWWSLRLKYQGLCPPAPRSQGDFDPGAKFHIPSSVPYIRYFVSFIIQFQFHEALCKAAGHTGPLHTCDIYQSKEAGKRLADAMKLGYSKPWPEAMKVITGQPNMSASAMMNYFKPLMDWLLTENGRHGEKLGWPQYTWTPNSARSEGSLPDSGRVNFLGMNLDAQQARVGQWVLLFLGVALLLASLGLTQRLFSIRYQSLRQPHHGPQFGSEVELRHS
The experiment can be described thus: Inhibition of Angiotensin I converting enzyme.

Experiment [2] has as its system Rattus norvegicus. The experiment can be described thus: Effects of oral dosing (1 mg/kg) on systolic blood pressure in spontaneously hypertensive rats, day 1,at 2 hr. In kind it is functional, Artery. The method in brief:
(§1)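 Spontaneously hypertensive rats, 6 per group, were dosed orally once daily for 4 days at 0.1, 1.0 or 10 mg/kg. Systolic pressure was recorded before the first dose and at 2 and 24 h after each daily dose. Values are group mean ±SE with change from predose.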

For experiment [3], the system named is Rattus norvegicus. In words: Effects of oral dosing (0.1 mg/kg) on systolic blood pressure in spontaneously hypertensive rats, day 3,at 24 hr. In kind it is functional, Artery. The essentials:
as §1

In experiment [4] the test system is Rattus norvegicus. In words: Effects of oral dosing (1 mg/kg) on systolic blood pressure in spontaneously hypertensive rats, day 1,at 24 hr. Type of experiment: functional, Artery. The essentials:
as §1

The subject of experiment [5] is Rattus norvegicus. The experiment can be described thus: Effects of oral dosing (10 mg/kg) on systolic blood pressure in spontaneously hypertensive rats, day 4,at 24 hr. In kind it is functional, Artery. The essentials:
as §1

Experiment [6] relates to Rattus norvegicus. In words: Effects of oral dosing (0.1 mg/kg) on systolic blood pressure in spontaneously hypertensive rats, day 3,at 2 hr. In kind it is functional, Artery. The essentials: as §1
Experiment [7] relates to Rattus norvegicus. In words: Effects of oral dosing (10 mg/kg) on systolic blood pressure in spontaneously hypertensive rats, day 3,at 24 hr. Type of experiment: functional, Artery. The method in brief:
as §1

Experiment [8] has as its system Rattus norvegicus. The experiment can be described thus: Effects of oral dosing (1 mg/kg) on systolic blood pressure in spontaneously hypertensive rats, day 2,at 2 hr. Type of experiment: functional, Artery. The essentials: as §1
For experiment [9], the system named is Rattus norvegicus. The experiment can be described thus: Effects of oral dosing (1 mg/kg) on systolic blood pressure in spontaneously hypertensive rats, day 2,at 24 hr. Type of experiment: functional, Artery. The method in brief: as §1
In experiment [10] the test system is Rattus norvegicus. The experiment can be described thus: Effects of oral dosing (0.1 mg/kg) on systolic blood pressure in spontaneously hypertensive rats, day 1,at 2 hr. Type of experiment: functional, Artery. The method in brief:
as §1

For experiment [11], the system named is Rattus norvegicus. In words: Effects of oral dosing (0.1 mg/kg) on systolic blood pressure in spontaneously hypertensive rats, day 2,at 24 hr. In kind it is functional, Artery. The essentials:
as §1

For experiment [12], the system named is Rattus norvegicus. In words: Effects of oral dosing (0.1 mg/kg) on systolic blood pressure in spontaneously hypertensive rats, day 1,at 24 hr. In kind it is functional, Artery. The method in brief:
as §1

For experiment [13], the system named is Rattus norvegicus. The experiment can be described thus: Effects of oral dosing (1 mg/kg) on systolic blood pressure in spontaneously hypertensive rats, day 3,at 24 hr. Type of experiment: functional, Artery. The essentials: as §1
In experiment [14] the test system is Rattus norvegicus. In words: Effects of oral dosing (10 mg/kg) on systolic blood pressure in spontaneously hypertensive rats, day 2,at 24 hr. In kind it is functional, Artery. The method in brief: as §1
Experiment [15] relates to Rattus norvegicus. In words: Effects of oral dosing (1 mg/kg) on systolic blood pressure in spontaneously hypertensive rats, day 3,at 2 hr. In kind it is functional, Artery. The essentials: as §1
Experiment [16] relates to Rattus norvegicus. The experiment can be described thus: Effects of oral dosing (10 mg/kg) on systolic blood pressure in spontaneously hypertensive rats, day 2,at 2 hr. Type of experiment: functional, Artery. The method in brief: as §1
In experiment [17] the test system is Rattus norvegicus. In words: Effects of oral dosing (10 mg/kg) on systolic blood pressure in spontaneously hypertensive rats, day 4,at 2 hr. In kind it is functional, Artery. The essentials:
as §1

For experiment [18], the system named is Rattus norvegicus. The experiment can be described thus: Effects of oral dosing (10 mg/kg) on systolic blood pressure in spontaneously hypertensive rats, day 1,at 2 hr. In kind it is functional, Artery. The method in brief:
as §1

The test system of experiment [19] is Rattus norvegicus. In words: Effects of oral dosing (10 mg/kg) on systolic blood pressure in spontaneously hypertensive rats, day 1,at 24 hr. In kind it is functional, Artery. The essentials:
as §1

The subject of experiment [20] is Rattus norvegicus. The experiment can be described thus: Effects of oral dosing (0.1 mg/kg) on systolic blood pressure in spontaneously hypertensive rats, day 2,at 2 hr. Type of experiment: functional, Artery. The method in brief:
as §1

Experiment [21] concerns Rattus norvegicus. The experiment can be described thus: Effects of oral dosing (0.1 mg/kg) on systolic blood pressure in spontaneously hypertensive rats, day 4,at 24 hr. Type of experiment: functional, Artery. The essentials:
as §1

Experiment [22] has as its system Rattus norvegicus. In words: Effects of oral dosing (10 mg/kg) on systolic blood pressure in spontaneously hypertensive rats, day 3,at 2 hr. Type of experiment: functional, Artery. The essentials:
as §1

In experiment [23] the test system is Rattus norvegicus. In words: Effects of oral dosing (0.1 mg/kg) on systolic blood pressure in spontaneously hypertensive rats, day 4,at 2 hr. In kind it is functional, Artery. The method in brief:
as §1

The species entered for experiment [24] is Rattus norvegicus. The experiment can be described thus: Predose systolic blood pressure in spontaneously hypertensive rats. In kind it is functional, Artery. The method in brief:
as §1

The test system of experiment [25] is Rattus norvegicus. In words: Effects of oral dosing (1 mg/kg) on systolic blood pressure in spontaneously hypertensive rats, day 4,at 2 hr. Type of experiment: functional, Artery. The essentials:
as §1

In experiment [26] the test system is Rattus norvegicus. The experiment can be described thus: Effects of oral dosing (1 mg/kg) on systolic blood pressure in spontaneously hypertensive rats, day 4,at 24 hr. In kind it is functional, Artery. The essentials:
as §1

Values joined by “and” are separate entries in the source; they are usually repeats but may differ in a detail not shown here. Equal values may be shown once.

With `O=C(O)CN1C(=O)[C@@H](N[C@@H](CCc2ccccc2)C(=O)O)Cc2ccccc21`, the IC50 in experiment [1] was 610 nM and 1200 nM.

As for `O=C(O)CN1C(=O)[C@@H](N[C@@H](CCc2ccccc2)C(=O)O)CCc2ccccc21` (stereo in doubt; 4f), in [1], the IC50 stood at 58 nM.

In the case of `CCOC(=O)[C@H](CCc1ccccc1)N[C@@H](C)C(=O)N1CCC[C@H]1C(=O)O`, the Systolic blood pressure in the experiment on Rattus norvegicus [2] was 160 mmHg; in the experiment with Rattus norvegicus [3], 173.5 mmHg; in the experiment on Rattus norvegicus [4], 169.5 mmHg; in the experiment on Rattus norvegicus [5], 159.8 mmHg; with Rattus norvegicus [6], 175.7 mmHg; in the experiment on Rattus norvegicus [7] it was 174 mmHg. The Systolic blood pressure came to 158.7 mmHg in the experiment on Rattus norvegicus [8]; 168.7 mmHg in the experiment with Rattus norvegicus [9]; 197.5 mmHg in the experiment with Rattus norvegicus [10]; 173.7 mmHg in the experiment with Rattus norvegicus [11]; 175.8 mmHg in the experiment with Rattus norvegicus [12]; 160 mmHg in the experiment on Rattus norvegicus [13]. For the same compound, the Systolic blood pressure in the experiment on Rattus norvegicus [14] was 163 mmHg; in the experiment with Rattus norvegicus [15] it was 146.7 mmHg; in the experiment on Rattus norvegicus [16], 138.5 mmHg; in the experiment with Rattus norvegicus [17], 135.5 mmHg; in the experiment on Rattus norvegicus [18] it was 152.5 mmHg; with Rattus norvegicus [19] it was 168.3 mmHg. Further, the Systolic blood pressure in the experiment with Rattus norvegicus [20] was 172 mmHg; in the experiment with Rattus norvegicus [21] it was 204 mmHg; in the experiment with Rattus norvegicus [22], 124.5 mmHg; in the experiment on Rattus norvegicus [23] it was 168 mmHg; in the experiment listed under Rattus norvegicus [24], 197.7 mmHg and 186.8 mmHg and 199 mmHg; with Rattus norvegicus [25], 145 mmHg. This compound registered a Systolic blood pressure in the experiment with Rattus norvegicus [26] of 160.8 mmHg.

`CCOC(=O)[C@H](CCc1ccccc1)N[C@H]1CCc2ccccc2N(CC(=O)O)C1=O.Cl` [BENAZEPRIL HYDROCHLORIDE]: the Systolic blood pressure worked out at 185.7 mmHg with Rattus norvegicus [2]; 172.4 mmHg with Rattus norvegicus [3]; 185.8 mmHg in the experiment with Rattus norvegicus [4]; 150 mmHg in the experiment with Rattus norvegicus [5]; 176.2 mmHg with Rattus norvegicus [6]; 150.2 mmHg in the experiment on Rattus norvegicus [7]. Further, the Systolic blood pressure is 182.8 mmHg in the experiment on Rattus norvegicus [8]; 168.7 mmHg in the experiment on Rattus norvegicus [9]; 193.8 mmHg with Rattus norvegicus [10]; 169.8 mmHg in the experiment with Rattus norvegicus [11]; 186 mmHg in the experiment on Rattus norvegicus [12]; 177.3 mmHg in the experiment with Rattus norvegicus [13]. Further, the Systolic blood pressure in the experiment on Rattus norvegicus [14] was determined as 147.3 mmHg; in the experiment with Rattus norvegicus [15] it was 166.5 mmHg; with Rattus norvegicus [16] it was 146 mmHg; in the experiment with Rattus norvegicus [17] it was 130.8 mmHg; in the experiment with Rattus norvegicus [18], 162.2 mmHg; with Rattus norvegicus [19], 167.5 mmHg. Moreover, the Systolic blood pressure in the experiment with Rattus norvegicus [20] was 195.8 mmHg; in the experiment on Rattus norvegicus [21] it was 176 mmHg; with Rattus norvegicus [22], 131 mmHg; in the experiment with Rattus norvegicus [23], 182.8 mmHg; in the experiment filed under Rattus norvegicus [24] it was 193.6 mmHg and 200 mmHg and 198 mmHg; with Rattus norvegicus [25] it was 171.3 mmHg. Moreover, the Systolic blood pressure in the experiment on Rattus norvegicus [26] turned out to be 180.2 mmHg.

In [1], `O=C(O)CN1C(=O)[C@H](N[C@@H](CCc2ccccc2)C(=O)O)Cc2ccccc21` came in with an IC50 of 5100 nM.

Take `O=C(O)CN1C(=O)[C@H](N[C@@H](CCc2ccccc2)C(=O)O)CCCc2ccccc21`: the IC50 in [1] amounted to 62 nM.

On to `O=C(O)CN1C(=O)[C@@H](N[C@@H](CCc2ccccc2)C(=O)O)CCc2ccccc21` (stereo in doubt; 4e), for which, in experiment [1], the IC50 was determined as 5.2 nM.

With `O=C(O)CN1C(=O)[C@@H](N[C@@H](CCc2ccccc2)C(=O)O)CCCc2ccccc21`, the IC50 in experiment [1] stood at 4 nM.

In the case of `O=C(O)CN1C(=O)[C@@H](N[C@@H](CCc2ccccc2)C(=O)O)CCc2ccccc21` (stereo in doubt; 4b), the half-inhibitory concentration (IC50) in experiment [1] turned out to be 2.8 nM.
